Screens as filed in PubChem.
Only some compounds are listed: those with a hit (about 4.3% of all), similar ones and a draw of the others.
AHR act: activates the human aryl hydrocarbon receptor; P35869; AHR-responsive luciferase reporter cells, luminescence; activation, % at 5 µM; hit rate 2.5% among 320,000; AID 2796; in the data active means activation above about 47%;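 further: 0% = vehicle wells and 100% = reference agonist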
SR-BI HDL uptake: mouse SR-BI HDL lipid transfer inhibition; Q61009; ldlA[mSR-BI] CHO cells, DiI-HDL uptake fluorescence, 3 h; inhibition, % at 12.5 µM; hit rate 0.96% among 320,000; AID 488896;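 active means mean replicate inhibition of at least 70% and a set share of replicates each scoring 70 or more; inconclusive means meets just one of the two criteria; inactive means fails both criteria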;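 further: 0% = median of neutral control wells and 100% = median of positive control wells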
Target sequence (Q61009 whole entry, looked up): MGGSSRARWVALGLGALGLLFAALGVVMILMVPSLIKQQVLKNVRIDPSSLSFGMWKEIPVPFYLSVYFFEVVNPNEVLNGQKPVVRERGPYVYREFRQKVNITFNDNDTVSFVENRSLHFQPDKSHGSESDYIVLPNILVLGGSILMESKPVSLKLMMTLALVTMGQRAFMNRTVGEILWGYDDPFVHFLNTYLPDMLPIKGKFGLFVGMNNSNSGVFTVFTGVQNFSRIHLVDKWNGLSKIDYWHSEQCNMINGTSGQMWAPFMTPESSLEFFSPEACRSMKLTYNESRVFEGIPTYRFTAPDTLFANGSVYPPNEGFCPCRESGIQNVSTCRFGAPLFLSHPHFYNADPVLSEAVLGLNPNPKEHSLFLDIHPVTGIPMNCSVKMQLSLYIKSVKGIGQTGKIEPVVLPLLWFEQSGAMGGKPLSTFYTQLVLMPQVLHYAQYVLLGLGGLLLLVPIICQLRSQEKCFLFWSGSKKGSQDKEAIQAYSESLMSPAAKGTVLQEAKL
SMARCA2 activ: SMARCA2 function activation, primary screen; MG213 cells, MMTV-luciferase reporter, dexamethasone, overnight; activation, % at 9.1 µM; hit rate 1% among 370,000; AID 652017; in the data active means activation above about 7.8%;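 further: 0% = vehicle wells and 100% = reference activator wells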
CR mimetic SO: caloric restriction mimetics inhibiting age-related superoxide in yeast; superoxide response (% of plate mean), % at 10 µM; hit rate 0.18% among 330,000; S. cerevisiae aged cells, superoxide DHE fluorescence; hits give low values; AID 2690;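 active means superoxide response under a set limit, about three screen SD below normal, cut at about 65% in these data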;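 further: yeast aged for seven days with compound at 30 °C before DHE staining; 100% = average MFI of all compound-treated wells on the plate with controls excluded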
SR-BI uptake up: enhances SR-BI lipid uptake from DiI-HDL; CHO ldlA[mSR-BI] cells, DiI-HDL uptake fluorescence, 3 h; 100 = double the neutral-control signal; activation, % at 12.5 µM; hit rate 0.096% among 320,000; AID 504775;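 active means mean replicate activation of at least 60% and every replicate at or above 60%; inconclusive means mean or all-replicate condition met, but not both; inactive means mean below 60% and not all replicates reaching 60%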;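 further: 0% = median plate neutral-control signal and 100% = twice that signal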
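system = CHO ldlA[mSR-BI] cells, LDL receptor-null, SR-BI overexpressing | medium = Ham's F12 with 0.5% BSA, HEPES 25 mM, pH 7.4 | probe or stimulus = DiI-HDL 10 µg/mL | compound dosing = single-point compound dose | incubation = compound exposure 3 h, 37 °C | technique = DiI fluorescence, bottom read | read-out = cell-associated DiI fluorescence as measure of HDL uptake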
Hep lipid drop: modulators of hepatic lipid droplet formation; AML12 mouse hepatocytes, oleate lipid droplets, BODIPY imaging; inhibition, % at 6.5 µM; hit rate 0.4% among 240,000; AID 1656;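 active means lipid droplet intensity inhibited by at least 50%, with more than 500 cells counted; inconclusive means wells with under 300 cells, treated as cytotoxic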
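Test system: AML12 hepatocytes (mouse); reagent: oleate loading, 100 µM; dosing: one dose, 6.5 µM compound; incubation: overnight exposure; signal: fluorescence imaging, 20x objective, two fields per well; read-out basis: % inhibition of corrected integrated BODIPY droplet signal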
DiI quencher: quenches DiI-HDL fluorescence, an SR-BI assay artifact | shares compounds with SR-BI HDL uptake | cell-free DiI-HDL fluorescence quenching, 30 min | AC50, µM (top dose mostly 35 µM), for the others: at the top dose activity change, negative = quenching | hit rate 20% among 470 | AID 540326;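 active means quenching, a falling signal, with AC50 below a set limit tied to the top valid dose, actives reach about 32 µM in these data; inconclusive means no clear call, values can overlap the other calls; inactive means rising signal, and the rest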
* = called active by the depositor; i = inactive; ? = inconclusive; · = no result shown.

SMILES | AHR act | SR-BI HDL uptake | SMARCA2 activ | CR mimetic SO | SR-BI uptake up | Hep lipid drop | DiI quencher
COc1ccc(NC(=O)Nc2nnc(-c3ccccc3SCc3ccccc3)s2)cc1 | 51.1* | 101.4* | -0.2 | 106.8 | -101.4 | -4.0 | 3.23µM*
COC(=O)c1cc2c(c3c4ccccc4n(S(C)(=O)=O)c13)C(=O)N(Cc1ccccc1)C2 | · | · | 2.3 | · | · | · | ·
NC(=O)c1c(N)[nH]c(C(=O)c2ccccc2)c1-c1ccccc1 | · | · | -0.8 | · | · | · | ·
Cc1ccc(S(=O)(=O)CCC(=O)OCC(=O)Nc2cc(S(=O)(=O)N3CCOCC3)ccc2Cl)cc1 | · | -51.3 | 2.0 | · | 51.3 | · | ·
COc1cc(-c2nnc(SCC(=O)NN=Cc3c[nH]c4ccccc34)n2-c2ccccc2)cc(OC)c1OC | · | · | -2.3 | · | · | · | ·
CCOc1ccc(NC(=O)CN2CCN(CC(=O)Nc3ccc(C(=O)OC)cc3)CC2)cc1 | 0.0 | 80.8* | -0.2 | 107.4 | -80.8 | 13.7 | -1.5%
N#Cc1sc2nc(C3CC3)cc(-c3ccc(Cl)cc3)c2c1N | 5.5 | ? | -4.6 | 98.0 | -71.1 | 11.5 | 0.6%
COCCN1Cc2cc(C(=O)OC)c3c(c2C1=O)c1cc(OC)ccc1n3S(C)(=O)=O | · | · | 2.2 | · | · | · | ·
O=C(OCc1ccccc1)N1CCC2CC1c1cc(-c3ccc(F)cc3)ccc12 (stereo unspecified) | · | · | -0.6 | · | · | · | -3.5%
CN(C)CCNC(=O)c1ccc2c(c1)N(Cc1ccc(F)cc1)CCS2 | 1.9 | 25.1 | 0.2 | 87.7 | -25.1 | · | ·
CCC1(c2ccccc2)NC(=O)N(CC(=O)Nc2cccnc2Cl)C1=O (stereo unspecified) | -2.4 | -15.2 | -3.5 | 100.1 | 15.2 | · | ·
O=C(Nc1ccccc1)NC1CC2CCC(C1)N2Cc1nnnn1Cc1ccc2c(c1)OCO2 (stereo unspecified) | 2.8 | ? | -2.1 | 94.4 | -71.4 | -1.7 | 0.8%
COC(=O)[C@]12C[C@H](CC(=O)NCC3CCCCC3)C(=O)N(Cc3ccc(Cl)cc3Cl)C1=C[C@H](C(C)(C)C)O[C@@H]2C | · | · | -0.1 | · | · | · | ·
CCOC(=O)Nc1nc(-c2ccccc2)c(C(=O)c2ccccc2)s1 | 15.9 | 74.9* | -3.6 | 117.6 | -74.9 | · | -1.8%
CN(C)c1ccc(/C=N/NC(=O)c2ccc3c(c2)OCO3)cc1 | · | 4.8 | 3.0 | 94.7 | -4.8 | 4.8 | ·
CCc1ccc(Nc2n[n+](-c3ccccc3)c(-c3ccc(OCc4ccccc4)cc3)s2)cc1 | 20.0 | 42.9 | -2.5 | 103.4 | -42.9 | -2.4 | ·
O=c1[nH]c(-c2ccccc2)cn1C1CCN(Cc2ccc(-c3nc4ccc(Br)cc4nc3-c3ccccc3)cc2)CC1 | · | · | -4.0 | · | · | · | ·
CCOc1ccc(-c2cc(C(C)=O)c3n(c2=O)CCC3)cc1 | · | · | -1.4 | · | · | · | ·
CC(C)n1nnnc1C1(C)CSCC(=O)N1Cc1cccc(F)c1 (stereo unspecified) | · | · | -1.5 | · | · | · | ·
O=C(NCc1cccnc1)c1ccc(-c2cccc(Cl)c2Cl)o1 | 22.4 | 5.5 | -0.2 | 141.1 | -5.5 | 0.9 | ·
CCOC(=O)c1cc(Cl)c2c(ccc3ccccc32)n1 | · | · | -2.9 | · | · | · | ·
O=C(Nc1cccc(NC(=O)c2ccccc2Cl)c1)c1ccc(F)cc1 | 4.1 | 79.1* | 0.8 | 99.1 | -79.1 | 3.3 | -1.3%
Nc1c(-c2cccs2)cnn1-c1nc(-c2ccc(F)cc2)cs1 | 31.5 | 74.1* | -0.2 | 98.6 | -74.1 | · | -6.6%
O=C(c1ccc(S(=O)(=O)NCc2ccco2)cc1)N1CCN(Cc2ccc3c(c2)OCO3)CC1 | -0.2 | ? | -2.4 | 102.2 | -71.0 | 14.8 | -0.2%
CC[C@@H](C)[C@H](NC(=O)Cc1c(C)c2cc3c(C)c(C)oc3c(C)c2oc1=O)C(=O)O | -0.4 | 94.5* | 0.1 | 105.7 | -94.5 | -1.5 | -2.7%
SMILES | AHR act | SR-BI HDL uptake | SMARCA2 activ | CR mimetic SO | SR-BI uptake up | Hep lipid drop | DiI quencher
CCCCCCCCN1CN2Cc3ccccc3C2CS1(=O)=O (stereo unspecified) | · | · | -1.6 | · | · | · | ·
Cc1ccc(-c2cc(C(=O)Nc3sc4c(c3C(=O)NCc3ccco3)CCC4)[nH]n2)c(O)c1 | -2.0 | 82.6* | 2.8 | 99.8 | -82.6 | 10.6 | i
CCCCc1c(-c2ccccc2OC)ncn1Cc1ccccc1C | · | · | -7.1 | · | · | · | ·
COc1cccc2c1cc1c(=O)n(CC(=O)N3CCN(c4cccc(C)c4C)CC3)nc(C)n12 | · | -0.4 | -1.1 | · | 0.4 | · | 1.6%
COc1ccc(OC)c(CCNC(=O)c2ccc3c(c2)N(Cc2ccc(F)cc2)CCS3)c1 | 11.0 | 81.8* | · | 112.5 | -81.8 | -24.8 | -11.7%
N#CC1=C(N)Oc2cc(N)ccc2C1c1ccccc1Cl (stereo unspecified) | · | 3.5 | -2.5 | 99.9 | -3.5 | 1.1 | ·
Clc1cccc(-c2nnc(-c3ccno3)o2)c1 | -1.0 | -15.1 | 0.5 | 118.6 | 15.1 | 0.2 | ·
COc1ccc(CN2CCN(C(=O)c3ccc(S(=O)(=O)NCc4ccco4)cc3)CC2)cc1F | · | ? | -1.6 | · | -72.0 | · | -1.5%
CN(C(=O)COC(=O)CCc1c[nH]c2ccccc12)c1ccccc1 | 0.1 | -25.0 | -1.8 | 96.6 | 25.0 | · | -5.1%
C=CCN1C(=O)[C@@H](CC(=O)NCc2ccc(C)o2)[C@]2(C(=O)OCC)CCCCC/C=C/12 | · | · | 2.8 | · | · | · | ·
Cc1ccc(C(C(=O)NC(C)(C)C)N(Cc2cccs2)C(=O)c2ccc3c(c2)OCCO3)cc1 (stereo unspecified) | 2.4 | -11.7 | 0.1 | 93.3 | 11.7 | -23.6 | 2.5%
COc1ccc(-c2cc(=O)c3cc(C)ccc3[nH]2)cc1 | 34.8 | -7.9 | 4.0 | 88.6 | 7.9 | · | ·
CCCCn1nc2cc(C(=O)NC3CCCc4ccccc43)ccc2c1OCC (stereo unspecified) | 6.7 | 79.5* | -1.4 | 100.2 | -79.5 | · | -3.1%
Cc1ccc(-n2nc(C)c3c(C(=O)OCC(=O)N(C)C4CCS(=O)(=O)C4)cc(-c4ccccc4)nc32)cc1 (stereo unspecified) | 2.5 | ? | -4.9 | 105.8 | -70.3 | -5.3 | ?
COC(=O)Oc1nsnc1N1CCOCC1 | 0.8 | -3.7 | -3.4 | 130.1 | 3.7 | · | ·
OC1CCN(c2cc(-c3ccccc3)nc3cc(-c4ccc(F)cc4)nn23)CC1 | 2.5 | 71.6* | -0.5 | 99.4 | -71.6 | 13.3 | 6.4%
COc1ccc(CCN2CC(C(=O)NCc3cc(C(C)C)no3)CCC2=O)cc1 (stereo unspecified) | · | -12.1 | -1.0 | · | 12.1 | -9.7 | -2.0%
